In brackets after ≈: the same amount, converted by molar mass. Activity calls are given as the source filed them. The calls are words filed in the database; no cut-off is given here.
Legend:
Pseudomonas aeruginosa [1] = experiment: Antibacterial activity against 69_C12 allele containing Pseudomonas aeruginosa PAO1 H1109 mutant strain with recA::lux mutation after 24 hrs by broth microdilution technique; format: functional
How it was run: (§1)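 Broth microdilution MIC with P. aeruginosa PAO1 H103 (wild type), Tn5-lux insertion mutants or complemented strain. Overnight LB cultures grown at 37°C with agitation, diluted 1:1,000 in LB. Antimicrobials made fresh daily. Growth scored after 24 h at 37°C. Four independent repeats; mode reported.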

Pseudomonas aeruginosa [2] = experiment: Antibacterial activity against 31_C9 allele containing Pseudomonas aeruginosa PAO1 H1104 mutant strain with lon::lux mutation after 24 hrs by broth microdilution technique; format: functional; how it was run: as §1
Pseudomonas aeruginosa [3] = experiment: Antibacterial activity against 24_A2 allele containing Pseudomonas aeruginosa PAO1 H1106 mutant strain with lon::lux mutation after 24 hrs by broth microdilution technique; format: functional; how it was run: as §1
Pseudomonas aeruginosa [4] = experiment: Antibacterial activity against 75_F11 allele containing Pseudomonas aeruginosa PAO1 H1136 mutant strain with PA5455::lux mutation after 24 hrs by broth microdilution technique; format: functional; how it was run: as §1
Pseudomonas aeruginosa [5] = experiment: Antibacterial activity against 74_D9 allele containing Pseudomonas aeruginosa PAO1 H1105 mutant strain with lon::lux mutation after 24 hrs by broth microdilution technique; format: functional; how it was run: as §1
Pseudomonas aeruginosa [6] = experiment: Antibacterial activity against 16_G12 allele containing Pseudomonas aeruginosa PAO1 H1125 mutant strain with recG::lux mutation after 24 hrs by broth microdilution technique; format: functional; how it was run: as §1
Pseudomonas aeruginosa [7] = experiment: Antibacterial activity against wild type Pseudomonas aeruginosa PAO1 H103 after 24 hrs by broth microdilution technique; format: functional; how it was run: as §1
Pseudomonas aeruginosa [8] = experiment: Antibacterial activity against 63_H5 allele containing Pseudomonas aeruginosa PAO1 H1133 mutant strain with nfxB::lux mutation after 24 hrs by broth microdilution technique; format: functional; how it was run: as §1
Pseudomonas aeruginosa [9] = experiment: Antibacterial activity against 53_F11 allele containing Pseudomonas aeruginosa PAO1 H1124 mutant strain with PA5279::lux mutation after 24 hrs by broth microdilution technique; format: functional; how it was run: as §1
Pseudomonas aeruginosa [10] = experiment: Antibacterial activity against Pseudomonas aeruginosa PAO1 H1105/lon+c mutant strain with lon::lux/lon+ mutation after 24 hrs by broth microdilution technique; format: functional; how it was run: as §1
Pseudomonas aeruginosa [11] = experiment: Antibacterial activity against 70_H3 allele containing Pseudomonas aeruginosa PAO1 H1129 mutant strain with rnt::lux mutation after 24 hrs by broth microdilution technique; format: functional; how it was run: as §1
Pseudomonas aeruginosa [12] = experiment: Antibacterial activity against 6_G1 allele containing Pseudomonas aeruginosa PAO1 H1121 mutant strain with PA4961::lux mutation after 24 hrs by broth microdilution technique; format: functional; how it was run: as §1
Pseudomonas aeruginosa [13] = experiment: Antibacterial activity against 74_D9 allele containing Pseudomonas aeruginosa PAO1 H1105 mutant strain with lon::lux mutation assessed as fold decrease in MIC after 24 hrs by broth microdilution technique relative to wild type; format: functional; how it was run: as §1
Pseudomonas aeruginosa [14] = experiment: Antibacterial activity against 31_C9 allele containing Pseudomonas aeruginosa PAO1 H1104 mutant strain with lon::lux mutation assessed as fold decrease in MIC after 24 hrs by broth microdilution technique relative to wild type; format: functional; how it was run: as §1
Pseudomonas aeruginosa [15] = experiment: Antibacterial activity against Pseudomonas aeruginosa PAO1 H1105/lon+ mutant strain with lon::lux mutation assessed as fold decrease in MIC after 24 hrs by broth microdilution technique relative to wild type; format: functional; how it was run: as §1
Pseudomonas aeruginosa [16] = experiment: Antibacterial activity against 24_A2 allele containing Pseudomonas aeruginosa PAO1 H1106 mutant strain with lon::lux mutation assessed as fold decrease in MIC after 24 hrs by broth microdilution technique relative to wild type; format: functional; how it was run: as §1
Pseudomonas aeruginosa [17] = experiment: Effect on morphological change in Pseudomonas aeruginosa PAO1 H1105 assessed as elongation in cell length at 0.03 ug/ml by Grams staining-based light microscopy; format: functional, organism-based
Pseudomonas aeruginosa [18] = experiment: Effect on morphological change in Pseudomonas aeruginosa PAO1 H1105/lon+ assessed as restoration of cell division at 0.03 ug/ml by Grams staining-based light microscopy
Pseudomonas aeruginosa [19] = experiment: Increase in lon gene expression in Pseudomonas aeruginosa PAO1 H1105 mutant strain with lon::lux mutation assessed as incese in lon::lux fusion at 0.3 times MIC by luminescence assay relative to control; format: functional, organism-based
Pseudomonas aeruginosa [20] = experiment: Effect on morphological change in Pseudomonas aeruginosa PAO1 H1105/lon+ assessed as elongation in cell length at 0.03 ug/ml by Grams staining-based light microscopy
Pseudomonas aeruginosa [21] = experiment: Antimicrobial activity in 0.01 ug/ml pretreated Pseudomonas aeruginosa PAO1 H103 at 2 times MIC after overnight incubation by adaptive resistance assay; format: functional, organism-based
How it was run: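 Modified time-kill with PAO1 H103 grown to mid-log (OD600 0.5–0.6) in LB at 37°C with or without ciprofloxacin 0.01 or 0.03 µg/ml. Cells were pelleted, washed in prewarmed PBS pH 7.4, resuspended in prewarmed LB with ciprofloxacin 0.2 µg/ml (2× MIC) and shaken at 37°C. Samples taken every 15–20 min for 2 h and plated on LB agar for overnight CFU counts at 37°C. Four independent experiments.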

Pseudomonas aeruginosa [22] = experiment: Drug resistance in Pseudomonas aeruginosa PAO1 H1105 assessed as survivality at 0.0075 ug/ml after overnight incubation by adaptive resistance assay; format: functional, organism-based

## C[C@@H](O)[C@H]1C(=O)N2C(C(=O)O)=C(SCCNC=N)C[C@H]12 [IMIPENEM ANHYDROUS]
Pseudomonas aeruginosa [1]; PAO1 H1109, 24 h
  MIC: 1 µg/mL (≈ 3.34 µM)
Pseudomonas aeruginosa [2]; PAO1 H1104, 24 h
  MIC: 1 µg/mL (≈ 3.34 µM)
Pseudomonas aeruginosa [3]; PAO1 H1106, 24 h
  MIC: 1 µg/mL (≈ 3.34 µM)
Pseudomonas aeruginosa [4]; PAO1 H1136, 24 h
  MIC: 1 µg/mL (≈ 3.34 µM)
Pseudomonas aeruginosa [5]; PAO1 H1105, 24 h
  MIC: 1 µg/mL (≈ 3.34 µM)
Pseudomonas aeruginosa [6]; PAO1 H1125, 24 h
  MIC: 1 µg/mL
Pseudomonas aeruginosa [7]; PAO1 H103, 24 h
  MIC: 1 µg/mL (≈ 3.34 µM)
Pseudomonas aeruginosa [8]; PAO1 H1133, 24 h
  MIC: 1 µg/mL (≈ 3.34 µM)
Pseudomonas aeruginosa [9]; PAO1 H1124, 24 h
  MIC: 1 µg/mL (≈ 3.34 µM)
Pseudomonas aeruginosa [10]
  MIC: 1 µg/mL (≈ 3.34 µM)
Pseudomonas aeruginosa [11]; PAO1 H1129, 24 h
  MIC: 1 µg/mL (≈ 3.34 µM)
Pseudomonas aeruginosa [12]; PAO1 H1121, 24 h
  MIC: 1 µg/mL (≈ 3.34 µM)

## CCn1cc(C(=O)O)c(=O)c2ccc(C)nc21 [NALIDIXIC ACID]
Pseudomonas aeruginosa [1]; PAO1 H1109, 24 h
  MIC: 256 µg/mL (≈ 1100 µM)
Pseudomonas aeruginosa [2]; PAO1 H1104, 24 h
  MIC: 128 µg/mL (≈ 551 µM)
Pseudomonas aeruginosa [3]; PAO1 H1106, 24 h
  MIC: 128 µg/mL (≈ 551 µM)
Pseudomonas aeruginosa [4]; PAO1 H1136, 24 h
  MIC: 512 µg/mL (≈ 2200 µM)
Pseudomonas aeruginosa [13]
  fold change (FC): 2
Pseudomonas aeruginosa [14]
  fold change (FC): 2
Pseudomonas aeruginosa [5]; PAO1 H1105, 24 h
  MIC: 128 µg/mL (≈ 551 µM)
Pseudomonas aeruginosa [15]
  fold change (FC): 1
Pseudomonas aeruginosa [6]; PAO1 H1125, 24 h
  MIC: 128 µg/mL
Pseudomonas aeruginosa [7]; PAO1 H103, 24 h
  MIC: 256 µg/mL (≈ 1100 µM)
Pseudomonas aeruginosa [16]
  fold change (FC): 2
Pseudomonas aeruginosa [8]; PAO1 H1133, 24 h
  MIC: 512 µg/mL (≈ 2200 µM)
Pseudomonas aeruginosa [9]; PAO1 H1124, 24 h
  MIC: 128 µg/mL (≈ 551 µM)
Pseudomonas aeruginosa [10]
  MIC: 256 µg/mL (≈ 1100 µM)
Pseudomonas aeruginosa [11]; PAO1 H1129, 24 h
  MIC: 512 µg/mL (≈ 2200 µM)
Pseudomonas aeruginosa [12]; PAO1 H1121, 24 h
  MIC: 128 µg/mL (≈ 551 µM)

## O=C(O)c1cn(C2CC2)c2cc(N3CCNCC3)c(F)cc2c1=O [CIPROFLOXACIN]
Pseudomonas aeruginosa [1]; PAO1 H1109, 24 h
  MIC: 0.05 µg/mL (≈ 0.151 µM)
Pseudomonas aeruginosa [2]; PAO1 H1104, 24 h
  MIC: 0.025 µg/mL (≈ 0.0754 µM)
Pseudomonas aeruginosa [3]; PAO1 H1106, 24 h
  MIC: 0.025 µg/mL (≈ 0.0754 µM)
Pseudomonas aeruginosa [17]
  Activity: inactive
Pseudomonas aeruginosa [4]; PAO1 H1136, 24 h
  MIC: 0.4 µg/mL (≈ 1.21 µM)
Pseudomonas aeruginosa [13]
  fold change (FC): 4
Pseudomonas aeruginosa [14]
  fold change (FC): 4
Pseudomonas aeruginosa [18]
  Activity: Active
Pseudomonas aeruginosa [19]
  Activity: Active
Pseudomonas aeruginosa [5]; PAO1 H1105, 24 h
  MIC: 0.025 µg/mL (≈ 0.0754 µM)
Pseudomonas aeruginosa [20]
  Activity: inactive
Pseudomonas aeruginosa [21]
  Activity: inactive
Pseudomonas aeruginosa [22]
  Activity: inactive
Pseudomonas aeruginosa [15]
  fold change (FC): 1
Pseudomonas aeruginosa [6]; PAO1 H1125, 24 h
  MIC: 0.025 µg/mL
Pseudomonas aeruginosa [7]; PAO1 H103, 24 h
  MIC: 0.1 µg/mL (≈ 0.302 µM)
Pseudomonas aeruginosa [16]
  fold change (FC): 4
Pseudomonas aeruginosa [8]; PAO1 H1133, 24 h
  MIC: 0.8 µg/mL (≈ 2.41 µM)
Pseudomonas aeruginosa [9]; PAO1 H1124, 24 h
  MIC: 0.05 µg/mL (≈ 0.151 µM)
Pseudomonas aeruginosa [10]
  MIC: 0.1 µg/mL (≈ 0.302 µM)
Pseudomonas aeruginosa [11]; PAO1 H1129, 24 h
  MIC: 0.4 µg/mL (≈ 1.21 µM)
Pseudomonas aeruginosa [12]; PAO1 H1121, 24 h
  MIC: 0.05 µg/mL (≈ 0.151 µM)

## CCn1cc(C(=O)O)c(=O)c2cc(F)c(N3CCNCC3)cc21 [NORFLOXACIN]
Pseudomonas aeruginosa [1]; PAO1 H1109, 24 h
  MIC: 0.075 µg/mL (≈ 0.235 µM)
Pseudomonas aeruginosa [2]; PAO1 H1104, 24 h
  MIC: 0.15 µg/mL (≈ 0.47 µM)
Pseudomonas aeruginosa [3]; PAO1 H1106, 24 h
  MIC: 0.15 µg/mL (≈ 0.47 µM)
Pseudomonas aeruginosa [4]; PAO1 H1136, 24 h
  MIC: > 0.6 µg/mL
Pseudomonas aeruginosa [13]
  fold change (FC): 4
Pseudomonas aeruginosa [14]
  fold change (FC): 2
Pseudomonas aeruginosa [5]; PAO1 H1105, 24 h
  MIC: 0.075 µg/mL (≈ 0.235 µM)
Pseudomonas aeruginosa [15]
  fold change (FC): 1
Pseudomonas aeruginosa [6]; PAO1 H1125, 24 h
  MIC: 0.15 µg/mL
Pseudomonas aeruginosa [7]; PAO1 H103, 24 h
  MIC: 0.3 µg/mL (≈ 0.939 µM)
Pseudomonas aeruginosa [16]
  fold change (FC): 2
Pseudomonas aeruginosa [8]; PAO1 H1133, 24 h
  MIC: > 0.6 µg/mL
Pseudomonas aeruginosa [9]; PAO1 H1124, 24 h
  MIC: 0.15 µg/mL (≈ 0.47 µM)
Pseudomonas aeruginosa [10]
  MIC: 0.3 µg/mL (≈ 0.939 µM)
Pseudomonas aeruginosa [11]; PAO1 H1129, 24 h
  MIC: > 0.6 µg/mL
Pseudomonas aeruginosa [12]; PAO1 H1121, 24 h
  MIC: 0.075 µg/mL (≈ 0.235 µM)

## GENTAMICIN
Pseudomonas aeruginosa [1]
  MIC: 2 µg/mL
Pseudomonas aeruginosa [2]
  MIC: 2 µg/mL
Pseudomonas aeruginosa [3]
  MIC: 2 µg/mL
Pseudomonas aeruginosa [4]
  MIC: 2 µg/mL
Pseudomonas aeruginosa [5]
  MIC: 2 µg/mL
Pseudomonas aeruginosa [6]
  MIC: 2 µM
Pseudomonas aeruginosa [7]
  MIC: 2 µg/mL
Pseudomonas aeruginosa [8]
  MIC: 2 µg/mL
Pseudomonas aeruginosa [9]
  MIC: 2 µg/mL
Pseudomonas aeruginosa [11]
  MIC: 2 µg/mL
Pseudomonas aeruginosa [12]
  MIC: 2 µg/mL
